Laboratory results taken from ChEMBL document CHEMBL1130079, “Non-peptide RGD surrogates which mimic a Gly-Asp beta-turn: potent antagonists of platelet glycoprotein IIb-IIIa” (J Med Chem, 1997).

Columns and labels:
[1] = target: Integrin alpha-IIb/beta-3 (Homo sapiens, UniProt P05106+P08514); assay: Concentration required to reduce binding of fibrinogen to purified Fibrinogen Receptor by 50% using ELISA; type: protein-complex assay
Method in brief: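 ELISA of fibrinogen binding to immobilized purified human platelet GPIIb-IIIa; biotinylated fibrinogen detected with alkaline phosphatase-labeled goat antibiotin and p-nitrophenol phosphate substrate; IC50 as inhibition of fibrinogen binding.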

Homo sapiens = species on record: Homo sapiens; assay: Ability to block Glycoprotein IIb-IIIa was measured by inhibiting ADP induced human platelet aggregation (5 uM); type: functional

Chain of Integrin alpha-IIb/beta-3 (P05106 27-788 limits assumed): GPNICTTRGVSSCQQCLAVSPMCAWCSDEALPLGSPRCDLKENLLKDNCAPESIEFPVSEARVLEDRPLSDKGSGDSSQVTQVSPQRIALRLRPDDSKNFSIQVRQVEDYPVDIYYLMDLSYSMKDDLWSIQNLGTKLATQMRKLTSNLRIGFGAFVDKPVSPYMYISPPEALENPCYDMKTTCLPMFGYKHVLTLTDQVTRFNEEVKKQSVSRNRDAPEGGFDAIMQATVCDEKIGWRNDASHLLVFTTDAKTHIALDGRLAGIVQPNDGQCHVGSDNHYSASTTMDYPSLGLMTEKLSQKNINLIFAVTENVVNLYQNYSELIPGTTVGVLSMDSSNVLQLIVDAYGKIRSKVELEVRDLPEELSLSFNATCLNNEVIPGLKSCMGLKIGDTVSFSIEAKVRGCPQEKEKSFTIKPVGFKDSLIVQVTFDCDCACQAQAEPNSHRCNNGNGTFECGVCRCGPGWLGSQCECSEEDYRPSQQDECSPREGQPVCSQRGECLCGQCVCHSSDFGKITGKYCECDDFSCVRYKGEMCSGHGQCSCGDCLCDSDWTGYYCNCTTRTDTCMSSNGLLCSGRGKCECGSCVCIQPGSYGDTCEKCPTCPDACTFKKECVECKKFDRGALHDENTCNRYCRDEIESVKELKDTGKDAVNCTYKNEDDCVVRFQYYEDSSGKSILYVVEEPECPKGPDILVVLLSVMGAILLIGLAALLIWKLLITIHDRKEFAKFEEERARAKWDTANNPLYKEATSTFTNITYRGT
Chain of Integrin alpha-IIb/beta-3 (P08514 32-887 limits assumed): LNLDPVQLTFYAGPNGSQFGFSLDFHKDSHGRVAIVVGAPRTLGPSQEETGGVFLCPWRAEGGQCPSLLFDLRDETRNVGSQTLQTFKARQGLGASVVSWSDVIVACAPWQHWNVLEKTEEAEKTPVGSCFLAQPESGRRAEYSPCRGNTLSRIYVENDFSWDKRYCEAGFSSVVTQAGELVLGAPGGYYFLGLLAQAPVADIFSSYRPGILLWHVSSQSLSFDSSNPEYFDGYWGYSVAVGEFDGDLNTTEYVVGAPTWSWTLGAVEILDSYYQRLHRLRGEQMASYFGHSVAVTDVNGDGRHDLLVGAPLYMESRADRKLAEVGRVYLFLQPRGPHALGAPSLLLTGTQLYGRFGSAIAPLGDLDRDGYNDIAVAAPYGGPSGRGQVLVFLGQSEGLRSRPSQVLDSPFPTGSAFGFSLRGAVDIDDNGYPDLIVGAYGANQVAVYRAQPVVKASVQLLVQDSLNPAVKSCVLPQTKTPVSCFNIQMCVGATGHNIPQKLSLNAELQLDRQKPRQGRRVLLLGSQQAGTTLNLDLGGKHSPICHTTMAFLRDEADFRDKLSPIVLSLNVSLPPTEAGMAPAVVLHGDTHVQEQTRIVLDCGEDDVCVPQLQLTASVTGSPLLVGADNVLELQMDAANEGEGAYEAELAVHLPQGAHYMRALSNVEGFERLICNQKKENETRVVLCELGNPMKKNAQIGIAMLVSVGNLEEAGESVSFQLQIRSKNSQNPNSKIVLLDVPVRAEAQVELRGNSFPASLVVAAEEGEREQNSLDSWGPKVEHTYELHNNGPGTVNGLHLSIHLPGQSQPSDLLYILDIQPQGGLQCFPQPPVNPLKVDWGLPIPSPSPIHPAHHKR
Chain of Integrin alpha-IIb/beta-3 (P08514 891-1039 limits assumed): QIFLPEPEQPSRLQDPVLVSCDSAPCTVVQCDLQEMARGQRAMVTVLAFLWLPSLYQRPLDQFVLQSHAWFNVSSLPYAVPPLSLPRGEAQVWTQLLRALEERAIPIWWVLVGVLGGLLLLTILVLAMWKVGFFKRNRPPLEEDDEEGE

Structure (SMILES) | IC50 [1] [µM] | IC50 (Homo sapiens) [µM]
N=C(N)NCCCOc1ccc2c(c1)CCN(CC(=O)O)C2=O | 44 | 
O=C(O)CN1CCc2cc(OCC3CCNCC3)ccc2C1=O | 55 | 
N=C(N)NCc1cccc(COc2ccc3c(c2)CCN(CC(=O)O)C3=O)c1 | 14 | 
NCCCOc1ccc2c(c1)CCN(CC(=O)O)C2=O | 48 | 
N=C(N)NCCCCOc1ccc2c(c1)C(=O)N(CC(=O)O)CC2 | 46 | 
NCCCCOc1ccc2c(c1)CCN(CC(=O)O)C2=O | 18 | 
NCCCCCOc1ccc2c(c1)CCN(CC(=O)O)C2=O | 28 | 
NCCCCCCOc1ccc2c(c1)CCN(CC(=O)O)C2=O | 19 | 
N=C(N)c1ccc(COc2ccc3c(c2)CCN(CC(=O)O)C3=O)cc1 |  | 30
NCc1ccc(COc2ccc3c(c2)CCN(CC(=O)O)C3=O)cc1 | 12 | 
N=C(N)NCCCCCCOc1ccc2c(c1)CCN(CC(=O)O)C2=O | 12 | 
N=C(N)NCCCOc1ccc2c(c1)C(=O)N(CC(=O)O)CC2 | < 100 | 
N=C(N)c1ccc(CCc2ccc3c(c2)CCN(CC(=O)O)C3=O)cc1 |  | 1.2
NCc1cccc(COc2ccc3c(c2)CCN(CC(=O)O)C3=O)c1 | 77 | 

The remaining lines, values ahead:

IC50 [1] [µM] | IC50 (Homo sapiens) [µM] | Structure (SMILES)
0.076 | 0.56 | N=C(N)c1ccc(NC(=O)c2ccc3c(c2)CCN(CC(=O)O)C3=O)cc1
4 |  | N=C(N)c1ccc(COc2ccc3c(c2)C(=O)N(CC(=O)O)CC3)cc1
0.003 | 0.09 | N=C(N)c1ccc(C(=O)Nc2ccc3c(c2)CCN(CC(=O)O)C3=O)cc1
11 |  | O=C(O)CN1CCc2cc(OCCC3CCNCC3)ccc2C1=O
4 |  | N=C(N)NCc1ccc(COc2ccc3c(c2)CCN(CC(=O)O)C3=O)cc1
0.29 | 5.7 | N=C(N)c1ccc(/C=C\c2ccc3c(c2)CCN(CC(=O)O)C3=O)cc1
10 |  | N=C(N)NCCCCOc1ccc2c(c1)CCN(CC(=O)O)C2=O
6 |  | N=C(N)c1ccc(CCOc2ccc3c(c2)CCN(CC(=O)O)C3=O)cc1
1.8 | 9.8 | O=C(O)CN1CCc2cc(OCCCCC3CCNCC3)ccc2C1=O
6 |  | O=C(O)CN1CCc2cc(OCCCC3CCNCC3)ccc2C1=O
0.048 | 0.34 | N=C(N)c1ccc(/C=C/c2ccc3c(c2)CCN(CC(=O)O)C3=O)cc1
0.033 | 0.52 | N=C(N)c1ccc(C#Cc2ccc3c(c2)CCN(CC(=O)O)C3=O)cc1
